Measurements from ChEMBL document CHEMBL1142575, “New colchicinoids from a native Jordanian meadow saffron, colchicum brachyphyllum: isolation of the first naturally occurring dextrorotatory colchicinoid” (J Nat Prod, 2005).
Values after ≈ are worked out from the molar mass of the structure shown. Active and inactive are the calls of the source. The rule behind the calls is not given here.

Key:
[1] = system: MCF7; assay: Cytotoxicity against human MCF7 after 3 days by SRB assay; format: functional, cell-based; details: MCF7, 72 h
[2] = system: NCI-H460; assay: Cytotoxicity against human H460 after 3 days by SRB assay; format: functional, cell-based; details: NCI-H460, 72 h
[3] = system: SF-268; assay: cells; format: functional, cell-based; details: Homo sapiens, SF-268, 72 h
[4] = (§1) Toxicity in brine shrimp; format: organism-based; details: artemia, in vivo
Outline: (§2)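 Brine shrimp lethality. LC50 in μg/mL, taken from single experiments with four concentrations, each run in triplicate.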

[5] = system: Micrococcus luteus; assay: Antimicrobial activity against Micrococcus luteus after 3 days; format: functional; details: 72 h
[6] = system: Mycolicibacterium smegmatis; assay: Antimicrobial activity against Mycobacterium smegmatis after 3 days; format: functional; details: 72 h
[7] = system: Saccharomyces cerevisiae; assay: Antimicrobial activity against Saccharomyces cerevisiae after 3 days; format: functional; details: 72 h
[8] = system: Aspergillus niger; assay: Antimicrobial activity against Aspergillus niger after 3 days; format: functional; details: 72 h
[9] = species: Rattus norvegicus; assay: Displacement of [3H]flunitrazepam from GABAA in rat cerebral cortical 10 uM
Outline: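 Rat cortical membrane homogenate in 50 mM sodium phosphate/200 mM NaCl pH 7.4. Duplicates, 500 μL final volume: 50 μg protein, test compound 10 μM, 1.0 μM GABA, 1.0 nM [3H]flunitrazepam. Nonspecific binding defined with 10 μM clonazepam. After 1 h at rt, filtered over PEI-soaked GF/B and counted. Net binding change versus basal is given as % of the 10 μM allopregnanolone response.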

[10] = species: Rattus norvegicus; assay: Displacement of […] from GABAA in rat cerebral cortical at 10 uM
Outline: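 Rat cerebral cortex membranes (sucrose homogenate, differential centrifugation, washed in 50 mM sodium phosphate/200 mM NaCl pH 7.4). Duplicate wells, 500 μL final volume: 50 μg protein, test compound 10 μM, 5.0 μM GABA, 2.0 nM [35S]TBPS. Nonspecific binding defined with 200 μM picrotoxin. Incubation 1 h at rt, then GF/B vacuum filtration and scintillation counting. Net change versus basal is reported as % of 10 μM allopregnanolone.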

[11] = system: Artemia; assay: as §1; format: organism-based; details: in vivo; outline: as §2

| Structure (SMILES) | EC50 [1] | EC50 [2] | EC50 [3] | LC50 [4] | MIC [5] | MIC [6] | MIC [7] | MIC [8] | Activity [9] | Activity [10] | LC50 [11] |
| --- | --- | --- | --- | --- | --- | --- | --- | --- | --- | --- | --- |
| CN[C@H]1CCc2cc(OC)c(OC)c(OC)c2-c2ccc(OC)c(=O)cc21 [DEMECOLCINE] | 600 nM | 690 nM | 6200 nM | 61 µg/mL (≈ 164 µM) | > 500 µg/mL | > 500 µg/mL | > 500 µg/mL | > 500 µg/mL | – | – | – |
| COC1=C2c3ccc(OC)c(=O)cc3[C@H]3CC4(C)N3C24C=C(O)C1=O (stereo not given in full) [DEMECOLCINONE] | 28700 nM | 31300 nM | 28400 nM | 79.3 µg/mL (≈ 234 µM) | > 500 µg/mL | > 500 µg/mL | > 500 µg/mL | > 500 µg/mL | – | – | – |
| COc1c2c(cc3c1-c1ccc(OC)c(=O)cc1[C@@H](NC(C)=O)CC3)OCO2 | 61 nM | 59 nM | 97 nM | 7.7 µg/mL (≈ 20.1 µM) | > 500 µg/mL | > 500 µg/mL | > 500 µg/mL | > 500 µg/mL | 50% | 50% | – |
| COc1cc2c(c(OC)c1OC)-c1ccc(OC)c(=O)cc1[C@@H](NC(C)=O)CC2 (stereo in doubt; 1) [COLCHICINE] | 16 nM | 30 nM | 25 nM | 3.7 µg/mL (≈ 9.26 µM) | > 500 µg/mL | > 500 µg/mL | > 500 µg/mL | > 500 µg/mL | – | – | – |
| CN[C@H]1CCc2cc(O)c(OC)c(OC)c2-c2ccc(OC)c(=O)cc21 | 790 nM | 1100 nM | 3200 nM | 71.5 µg/mL (≈ 200 µM) | > 500 µg/mL | > 500 µg/mL | > 500 µg/mL | > 500 µg/mL | – | – | – |
| CC(=O)[C@H]1CC[C@H]2[C@@H]3CC[C@H]4C[C@H](O)CC[C@]4(C)[C@H]3CC[C@]12C | – | – | – | – | – | – | – | – | Active | Active | – |
| COc1cc2c(c(OC)c1OC)-c1ccc(OC)c(=O)cc1[C@@H](NC(C)=O)CC2 (stereo in doubt) [COLCHICINE] | – | – | – | – | – | – | – | – | – | – | 2.8 µg/mL (≈ 7.01 µM) |
| COC1=C[C@@H]2C3=C([C@@H]2C1=O)[C@@H](NC(C)=O)CCc1cc(OC)c(OC)c(OC)c13 | 1500 nM | 2100 nM | 3200 nM | 74.6 µg/mL (≈ 187 µM) | > 500 µg/mL | > 500 µg/mL | > 500 µg/mL | > 500 µg/mL | – | – | – |
| CC[C@@]1(O)C(=O)OCc2c1cc1n(c2=O)Cc2cc3ccccc3nc2-1 [CAMPTOTHECIN] | 72 nM | 6.9 nM | 59 nM | – | – | – | – | – | – | – | – |
| COc1ccc2c(c1O)[C@@H](NC(C)=O)CCc1cc(OC)c(OC)c(OC)c1-2 | 200 nM | 260 nM | 370 nM | 48.8 µg/mL (≈ 126 µM) | > 500 µg/mL | > 500 µg/mL | > 500 µg/mL | > 500 µg/mL | 50% | 50% | – |
| CN[C@H]1CCc2cc(O)c(O)c(OC)c2-c2ccc(OC)c(=O)cc21 | 130000 nM | 216000 nM | 80200 nM | 88.2 µg/mL (≈ 257 µM) | > 500 µg/mL | > 500 µg/mL | > 500 µg/mL | > 500 µg/mL | – | – | – |
| COc1c(O)cc2c(c1OC)-c1ccc(OC)c(=O)cc1[C@@H](NC(C)=O)CC2 [3-DESMETHYLCOLCHICIN] | – | – | – | 74.6 µg/mL (≈ 194 µM) | – | – | – | – | – | – | – |
